Experimental data taken from ChEMBL document CHEMBL2062391, “Antiausterity agents from Uvaria dac and their preferential cytotoxic activity against human pancreatic cancer cell lines in a nutrient-deprived condition” (J Nat Prod, 2012).
Activity calls are given as the source filed them. No cut-off for these calls is given here.

How the values were obtained:
[1] = Cytotoxicity against human KLM1 cells grown in nutrient-rich medium after 24 hrs by WST8 assay; type: cell-based; details: klm1, 24 h
Method in brief: (§1)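 Cells seeded at 2 × 10^4/well and grown 24 h in fresh DMEM or RPMI-1640 at 37 °C, 5% CO2. After a PBS wash, the medium was replaced with serially diluted samples in DMEM (nutrient-rich) or NDM. After 24 h, DMEM with 10% WST-8 solution was added. A450 was read after 3 h. Viability (%) was taken from the mean of three wells, blank-corrected against the control. PC50 is 50% kill in NDM without toxicity in DMEM.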

[2] = (§2) Cytotoxicity against human KLM1 cells grown in nutrient-deprived medium after 24 hrs by WST8 assay; type: functional; method in brief: as §1
KLM1 = assay: as §2; type: functional; method in brief: as §1
PSN1 [3] = assay: Cytotoxicity against human PSN1 cells grown in nutrient-deprived medium after 24 hrs by WST8 assay; type: functional; method in brief: as §1
PANC-1 [4] = assay: Induction of morphological changes in human PANC1 cells assessed as plasma membrane rupture at 25 uM after 24 hrs by inverted-phase contrast microscopic analysis; type: functional, cell-based
Method in brief: (§3)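 Cells (1 × 10^6) were seeded in 60 mm dishes and attached over 24 h in a humidified CO2 incubator. They were washed twice with PBS and treated at 25 μM in DMEM or NDM, alongside controls. After 24 h, cells were viewed by phase-contrast on an inverted microscope with a 40× objective and photographed.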

PANC-1 [5] = assay: Induction of morphological changes in human PANC1 cells assessed as rounding of cells at 25 uM after 24 hrs by inverted-phase contrast microscopic analysis; type: functional, cell-based; method in brief: as §3
PSN1 [6] = assay: Cytotoxicity against human PSN1 cells grown in nutrient-rich medium after 24 hrs by WST8 assay; type: cell-based; details: psn1, 24 h; method in brief: as §1
PANC-1 [7] = assay: Cytotoxicity against human PANC1 cells grown in nutrient-deprived medium after 24 hrs by WST8 assay; type: functional; method in brief: as §1
MIA PaCa-2 [8] = assay: Cytotoxicity against human MIAPaCa2 cells grown in nutrient-deprived medium after 24 hrs by WST8 assay; type: functional; method in brief: as §1
PANC-1 [9] = assay: Induction of morphological changes in human PANC1 cells assessed as loss of cellular content at 25 uM after 24 hrs by inverted-phase contrast microscopic analysis; type: functional, cell-based; method in brief: as §3
PANC-1 [10] = assay: Cytotoxicity against human PANC1 cells grown in nutrient-rich medium after 24 hrs by WST8 assay; type: cell-based; details: panc-1, 24 h; method in brief: as §1
MIA PaCa-2 [11] = assay: Cytotoxicity against human MIAPaCa2 cells grown in nutrient-rich medium after 24 hrs by WST8 assay; type: cell-based; details: mia paca-2, 24 h; method in brief: as §1

Structure (SMILES)	Activity [1]	PC50 [2] [µM]	Activity (KLM1)	Activity (PSN1 [3])	PC50 (PSN1 [3]) [µM]	Activity (PANC-1 [4])	Activity (PANC-1 [5])	Activity (PSN1 [6])	Activity (PANC-1 [7])	PC50 (PANC-1 [7]) [µM]	Activity (MIA PaCa-2 [8])	PC50 (MIA PaCa-2 [8]) [µM]	Activity (PANC-1 [9])	Activity (PANC-1 [10])	Activity (MIA PaCa-2 [11])
O=C(OC[C@@]1(O)C(=O)C=C[C@H]2[C@@H]1[C@H]1C=C[C@@H]2C(=O)[C@]1(O)COC(=O)c1ccccc1)c1ccccc1	Non-toxic	32.7	Dose-dependent effect	Dose-dependent effect	32.6	Active	Active	Non-toxic	Dose-dependent effect	14.5	Dose-dependent effect	17.5	Active	Non-toxic	Non-toxic
COc1ccccc1COC(=O)c1ccccc1	Non-toxic	>200			185			Non-toxic		137		131		Non-toxic	Non-toxic
COc1cc(C[C@H]2C(=O)OC[C@@H]2Cc2ccc(OC)c(OC)c2)ccc1O [ARCTIGENIN]	Non-toxic	1.5			1.9			Non-toxic		1.7		0.67		Non-toxic	Non-toxic
Nc1ccn([C@@H]2O[C@H](CO)[C@@H](O)C2(F)F)c(=O)n1 [GEMCITABINE]	Non-toxic	>200			>200			Non-toxic		>200		>200		Non-toxic	Non-toxic
C/C(=C\COC(=O)c1ccccc1)COC(=O)c1ccccc1 [UVARIDACANE A]	Non-toxic	122			96.5			Non-toxic		72.3		56.3		Non-toxic	Non-toxic
C/C(=C\COC(=O)/C=C/c1ccccc1)COC(=O)c1ccccc1 [UVARIDACANE B]	Non-toxic	>200			143			Non-toxic		134		57.8		Non-toxic	Non-toxic
CC(=O)O[C@H]1C(COC(=O)c2ccccc2)=C[C@@H](O)[C@@H](O)[C@H]1OC(=O)c1ccccc1 [UVARIDACOL A]	Non-toxic	83			173			Non-toxic		102		192		Non-toxic	Non-toxic
CO[C@@H]1C=C(COC(=O)c2ccccc2)[C@H](OC(C)=O)[C@H](OC(=O)c2ccccc2)[C@@H]1O [UVARIDACOL B]	Non-toxic	>200			158			Non-toxic		69.8		147		Non-toxic	Non-toxic
O=C(OCC1=C[C@H](O)[C@H](O)[C@@H](OC(=O)c2ccccc2)[C@@H]1O)c1ccccc1 [UVARIDACOL C]	Non-toxic				152			Non-toxic		72.9		115		Non-toxic	Non-toxic
CC(=O)O[C@@H]1C(COC(=O)c2ccccc2)=C[C@H]2O[C@H]2[C@H]1OC(=O)c1ccccc1 [UVARIDAPOXIDE A]	Non-toxic	159			80.1			Non-toxic		112		100		Non-toxic	Non-toxic
